Measurements reported in publication PMC5900865 (Clinical Pharmacology in Drug Development, 2017).

Legend:
[1] = Study 1A single-rising-dose pharmacokinetics; assay type: in vivo, human; conditions: for Tmax / half-life / AUC(0-inf) / Cmax: human, plasma; for CL/F / Fe0–48, cumulative excretion ratio (% of dose): fasted, men; for Fe0–48, cumulative excretion ratio (% of dose): urine 0 to 48 hours
Outline: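 Healthy men received single oral doses of 2.5–40 mg. The 2.5 mg cohort was redosed fed (30 min post-breakfast) on day 15 after a 14-day washout. EDTA plasma was sampled predose and 1–216 h postdose; urine was pooled at 0–6, 6–12, 12–24 and 24–48 h. Samples were stored at ≤ −20 °C, liquid–liquid extracted and assayed by HPLC-MS/MS. Parameters came from noncompartmental analysis.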

healthy Japanese adults = test: Safety evaluation across all 3 studies; assay type: in vivo, human; conditions: any of the studies
CYP3A4/5 = conditions: cited from earlier work
[2] = single 2.5 mg, n = 5, mean (SD)

Question: With Cc1ccc(Sc2ccccc2N2CCNCC2)c(C)c1 [Vortioxetine, 1‐[2‐(2,4‐dimethylphenylsulfanyl)phenyl]piperazine] as the compound, how does the Tmax ([1]; both, po) read?
Answer: Its Tmax is 6 to 13 h.

Question: And the half-life ([1]; male, oral)?
Answer: Its half-life is 50 to 70 h.

Question: What about the AUC(0-inf) ([1]; male, oral, 2.5 mg) of the same compound?
Answer: Its AUC(0-inf) is 56.5 ng·h/mL.

Question: And the Cmax ([1]; male, oral, 2.5 mg)?
Answer: Its Cmax is 0.8 ng/mL.

Question: What about the Tmax ([1]; male, oral, 2.5 mg) of the same compound?
Answer: Its Tmax is 10 h.

Question: And the AUC(0-inf) ([1]; male, oral, 5 mg)?
Answer: Its AUC(0-inf) is 188 ng·h/mL.

Question: And the Cmax ([1]; male, oral, 5 mg)?
Answer: The Cmax was 1.9 ng/mL.

Question: What about the Tmax ([1]; male, oral, 5 mg) of the same compound?
Answer: Its Tmax is 10 h.

Question: What about the half-life ([1]; male, oral, 5 mg) of the same compound?
Answer: Its half-life is 69.4 h.

Question: What about the AUC(0-inf) ([1]; male, oral, 10 mg) of the same compound?
Answer: Its AUC(0-inf) is 348 ng·h/mL.

Question: And the Cmax ([1]; male, oral, 10 mg)?
Answer: The Cmax was 3.5 ng/mL.

Question: What about the Tmax ([1]; male, oral, 10 mg) of the same compound?
Answer: Its Tmax is 10 h.

Question: And the half-life ([1]; male, oral, 10 mg)?
Answer: Its half-life is 66 h.

Question: And the AUC(0-inf) ([1]; male, oral, 20 mg)?
Answer: Its AUC(0-inf) is 560 ng·h/mL.

Question: And the Cmax ([1]; male, oral, 20 mg)?
Answer: Its Cmax is 7.7 ng/mL.

Question: What about the Tmax ([1]; male, oral, 20 mg) of the same compound?
Answer: The Tmax was 9 h.

Question: What about the AUC(0-inf) ([1]; male, oral, 40 mg) of the same compound?
Answer: Its AUC(0-inf) is 1310 ng·h/mL.

Question: And the Cmax ([1]; male, oral, 40 mg)?
Answer: Its Cmax is 19.4 ng/mL.

Question: What about the Tmax ([1]; male, oral, 40 mg) of the same compound?
Answer: The Tmax was 6.3 h.

Question: What about the CL/F [1, 2] of the same compound?
Answer: The CL/F was 50 (20) L/h.

Question: And the CL/F ([1]; single 5 mg, n = 6, mean (SD))?
Answer: The CL/F was 29.6 (10.3) L/h.

Question: And the CL/F ([1]; single 10 mg, n = 6, mean (SD))?
Answer: Its CL/F is 35.2 (19.2) L/h.

Question: And the CL/F ([1]; single 20 mg, n = 6, mean (SD))?
Answer: The CL/F was 41.4 (17.6) L/h.

Question: What about the CL/F ([1]; single 40 mg, n = 4, mean (SD)) of the same compound?
Answer: Its CL/F is 34.0 (13.1) L/h.

Question: What about the “Fe0–48, cumulative excretion ratio (% of dose)” value [1, 2] of the same compound?
Answer: Its value is 0.0 (0.0) %.

Question: And the “Fe0–48, cumulative excretion ratio (% of dose)” value ([1]; single 5 mg, n = 6, mean (SD))?
Answer: Its value is 0.0 (0.0) %.

Question: What about the “Fe0–48, cumulative excretion ratio (% of dose)” value ([1]; single 10 mg, n = 6, mean (SD)) of the same compound?
Answer: The value was 0.007 (0.018) %.

Question: And the “Fe0–48, cumulative excretion ratio (% of dose)” value ([1]; single 20 mg, n = 6, mean (SD))?
Answer: Its value is 0.023 (0.023) %.

Question: And the “Fe0–48, cumulative excretion ratio (% of dose)” value ([1]; single 40 mg, n = 4, mean (SD))?
Answer: Its value is 0.034 (0.017) %.

Question: What about the “deaths or serious AEs” value (healthy Japanese adults) of the same compound?
Answer: Its value is “no deaths or serious AEs leading to trial discontinuation were observed”.

Question: And the “inhibitory or inducing effect in vitro” value (CYP3A4/5)?
Answer: Its value is “No inhibitory or inducing effect”.
